Compound activity from PubChem BioAssay.
Most compounds without a hit are left out; they make up all but 4.1% or so of the library.
FLuc inhib CS: Photinus pyralis luciferase inhibition counter-screen. P08659. ATPLite firefly luciferase biochemical luminescence, 10 min. AID 1006. 200,000 tested, 1.5% active. inhibition, % at 10 µM;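 active = inhibition above about 50% when tested at 10 µM, limit read from the data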
Target sequence (P08659 whole entry, looked up): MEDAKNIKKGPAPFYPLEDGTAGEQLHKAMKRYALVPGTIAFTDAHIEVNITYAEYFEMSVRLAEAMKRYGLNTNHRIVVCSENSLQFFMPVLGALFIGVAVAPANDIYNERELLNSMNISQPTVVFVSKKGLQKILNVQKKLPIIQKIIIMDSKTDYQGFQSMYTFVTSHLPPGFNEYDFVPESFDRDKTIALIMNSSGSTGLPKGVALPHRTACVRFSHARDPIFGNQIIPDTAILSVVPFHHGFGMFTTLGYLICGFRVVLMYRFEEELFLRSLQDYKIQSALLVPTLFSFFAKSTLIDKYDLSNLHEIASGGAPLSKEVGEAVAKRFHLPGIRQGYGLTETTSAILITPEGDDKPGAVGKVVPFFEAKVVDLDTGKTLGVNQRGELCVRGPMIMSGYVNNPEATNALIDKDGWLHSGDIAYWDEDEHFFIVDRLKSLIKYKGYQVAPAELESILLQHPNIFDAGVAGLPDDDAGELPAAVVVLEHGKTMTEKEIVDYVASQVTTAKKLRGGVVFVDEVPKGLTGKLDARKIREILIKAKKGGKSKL
APP 5'UTR act: activates APP 5'UTR luciferase reporter; SH-SY5Y APP 5'UTR luciferase reporter, luminescence; zero percent = DMSO vehicle wells; activation, % at 2 µM; 190,000 tested, 1% active;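 active = activation above a set limit, based on mean plus 3 SD of controls, cut at about 140% in these data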
NF-kB neuron act: raises NF-kB expression in human neuronal cells. NF-kB reporter expression; stronger effect = higher value. fold change at 12.5 µM. 190,000 tested, 1.6% active. AID 1239; in the data active = fold change above about 3.3
FLuc stim CS: affects firefly luciferase, flagging false hits in luciferase stimulation screens; ATPlite luciferase biochemical, luminescence, 10 min; 0 = ATP-free wells, 1 = DMSO control; activation factor at 10 µM; 200,000 tested, under 10 active;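 active = luciferase activation factor, scaled between plate controls, of at least 2 with compound at 10 µM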
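System: cell-free luciferase reagent; medium: PBS as buffer for the ATP substrate; doses: test compounds dosed from 2 mM stocks in 100% DMSO; incubation: 10 min, room temperature; measured by: luminescence from luciferase reaction; read-out: luciferase activation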
STAT1 activator: increases IFN-gamma driven STAT1 reporter signal; NIH 3T3 STAT1-luciferase reporter, luminescence; 100% = IFN-gamma alone, no compound; activation (% of control), % at 5.5 µM; 200,000 tested, 2.6% active;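 active = activation above the screen-wide mean activation plus 3 SD, cut at about 130% in these data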;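 also: raw ratio to IFN-gamma control signal so 100% means no change and 0% no light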
An asterisk follows results filed as active; x = not tested or not shown.

SMILES	FLuc inhib CS	APP 5'UTR act	NF-kB neuron act	FLuc stim CS	STAT1 activator
CCOc1cnc(-c2ccc(OC)cc2)o1	25.6	44.4	1.59	0.7	135.0*
O=C(NNc1nc2c(F)cccc2s1)c1cc(=O)c2ccccc2o1	54.8*	24.8	1.44	0.5	94.8
COc1ccc(/C=N/N=C2/CC(C)(C)Cc3n[nH]c(=O)cc32)cc1	-1.4	17.0	1.22	1	107.8
c1ccc2c(-c3nc(-c4ccncc4)no3)cccc2c1	-3.6	35.8	2.19	1	129.1*
Cc1ccc2[nH]c3c(c2c1)CCC3=O	-2.5	7.3	1.23	1	102.2
O=C(Nc1cccc(-c2csc(-c3ccccc3)n2)c1)c1cccs1	3.5	4.9	1.05	1	116.3
Cc1cc2c(ncn2C)c(NS(=O)(=O)c2ccc(Cl)cc2)c1C	-6.1	-2.0	1.31	1.1	100.7
COc1ccc(NC(=O)CN(C)S(=O)(=O)c2ccc(C)cc2)c([N+](=O)[O-])c1	-5.4	-7.1	0.95	1.1	101.5
COc1cccc(NC(=O)c2ccn(C)n2)c1	17.0	62.0	2.03	0.8	126.2
CCCS/C(N)=N/N=C/c1ccccc1O	19.9	89.8	3.31*	0.8	100.0
Cc1ccc2nc(NC(=O)c3ccco3)sc2c1	90.4*	83.7	1.79	0.1	45.4
CCOC(=O)C(=O)c1c(-c2ccc(C)cc2)nc2ccccn12	2.1	1.8	1.09	1	95.0
CCc1ccccc1OCCCOc1ccc(OC)cc1	-3.4	-7.5	1.06	1	101.2
Cc1cc(C)cc(N=Cc2c(O)c3ccccc3oc2=O)c1	-2.1	1.4	1.33	1	106.9
Cn1c(-c2ccc(F)cc2)cnc1NCc1ccc(C#N)cc1	-0.2	0.1	1.06	1	95.4
Cc1cc(/C=N/NC(=O)c2cccc(F)c2)c(C)n1-c1ccccc1	78.6*	79.5	0.74	0.2	108.7
CCOC(=O)N1CCN(C(=O)c2ccc3c(c2)N(CC)CCS3)CC1	2.8	26.1	0.97	1	93.2
COC(=O)c1ccc(Oc2cc(C)nc(-n3nc(C)cc3C)n2)cc1	-8.9	-93.5	3.89*	1.1	95.7
Oc1cc(NCc2cccnc2)ccc1-c1nc2ccccc2o1	0.0	155.2*	2.45	1	134.1*
COc1ccc(CCN2C(=O)CC(Cc3ccc(C)cc3)C2=O)cc1OC (stereo unspecified)	-4.6	9.1	1.04	1	97.3
O=C(Nc1ccncc1)c1cccc(F)c1	-8.3	4.6	1.03	1.1	100.0
CCOC(=O)/C(C#N)=C1/C=CN(C)C(C)=N1	-1.7	9.1	1.16	1	94.8
COc1cccc(-c2ncc3ccccn23)c1	46.5	76.0	2.67	0.5	134.8*
COc1ccc2nc(NNC(=O)c3cc(=O)c4ccccc4o3)sc2c1	69.0*	34.1	0.87	0.3	112.2
O=c1cc(-c2ccncc2)oc2ccccc12	0.7	15.3	1.12	1	102.7
SMILES	FLuc inhib CS	APP 5'UTR act	NF-kB neuron act	FLuc stim CS	STAT1 activator
Cc1ccc2nc(NC(=O)c3ccc(-c4nc5ccccc5s4)s3)sc2c1	5.3	-1.0	0.68	0.9	103.6
O=C1CN(C(=O)COC(=O)c2ccccc2NCc2ccco2)c2ccccc2N1	-1.4	7.7	0.93	1	84.3
CN(C)/C=C(\C#N)c1nc2ccccc2[nH]1	-2.2	15.0	1.37	1	106.3
Cc1ccc(CCNC(=O)c2nnn(-c3cc(C)cc(C)c3)c2N)cc1	-2.9	-8.4	1.2	1	104.1
O=C(NC1CC1)c1ccc(-c2nc3ccccc3s2)s1	95.9*	82.6	1.08	0	31.4
COc1cccc(-c2cc(C(=O)Nc3cccnc3)no2)c1	63.5*	-16.7	4.9*	0.4	132.5*
COc1ccccc1C(=O)Nc1ccc(C(=O)O)cc1	-3.6	19.2	1.35	1	101.5
COc1cc(NC(=O)C23CC4CC(C2)CC(n2cnc([N+](=O)[O-])n2)(C4)C3)cc(OC)c1	-3.3	20.6	0.88	1	97.5
CCOC(=O)c1sc(-c2ccccc2)cc1NC(=O)Nc1ccccc1	2.6	3.1	0.84	1	99.3
Cc1cc(/C=C(\C#N)c2nc3ccccc3[nH]2)c(C)n1C	77.5*	57.2	2.67	0.2	142.1*
CCCCSc1nsc(NC(C)=O)n1	5.8	141.7*	3.21	0.9	127.1
Cc1cccc(N=C2NN=C(c3c(C)[nH]c4ccccc34)CS2)c1	-7.2	21.9	1.16	1.1	94.1
Oc1ccc(-c2cccc(-c3ccc(O)cc3)n2)cc1	4.3	27.1	1.46	1	113.1
CN1C(=O)/C(=C2\SC(N)=NC2=O)c2ccccc21	1.5	3.6	1.18	1	102.8
Cc1ccc(S(=O)(=O)N2CCOCC2)cc1NC(=O)COC(=O)CCC(=O)c1cccs1	-1.0	21.6	0.97	1	94.5
CCn1c(C)nc2cc(-c3nc4n(n3)Cc3ccccc3-4)ccc21	98.2*	-84.7	0.19	0	10.3
Cc1cc(N/N=C/c2ccccc2Cl)nc(NCc2ccccc2)n1	59.8*	4.3	0.75	0.4	99.9
CCN(Cc1ccncc1)C(=O)CCc1nnc(CCC2CCCCC2)o1	-3.0	12.4	1.68	1	107.9
COc1ccc(/C=N/Nc2ncccc2[N+](=O)[O-])c(OC)c1	62.9*	137.3*	7.93*	0.4	46.8
CN(Cc1ccccc1)CC(O)COc1ccc(CNCc2cccnc2)cc1 (stereo unspecified)	-8.6	-1.2	0.76	1.1	106.0
Cc1cccc(-c2nc3cc(NC(=O)C4CCCO4)ccc3o2)c1 (stereo unspecified)	83.1*	137.8*	4.67*	0.2	130.0*
CCOc1ccc(C(=O)CSc2nnc3ccccn23)cc1	8.6	131.3	4.09*	0.9	141.2*
CC1=CC(C)(C)N(C(=O)CSc2ncn[nH]2)c2ccccc21	-3.3	-15.3	1.01	1	98.3
Cn1cc(/C=C/C(=O)c2ccccc2)c2ccccc21	x	200.4*	x	x	x
CCOC(=O)c1ccccc1NS(=O)(=O)c1ccccc1F	-7.8	4.4	1.34	1.1	100.3
SMILES	FLuc inhib CS	APP 5'UTR act	NF-kB neuron act	FLuc stim CS	STAT1 activator
CCOC(=O)C1CCCN(C(=O)c2cn(CC)c3ccc(S(=O)(=O)N(C)C)cc3c2=O)C1 (stereo unspecified)	-4.6	12.4	1.3	1	100.1
Cc1cc(C(=O)Nc2c(C)nn(Cc3ccc(Cl)cc3)c2C)no1	-10.2	4.9	0.99	1.1	98.6
COc1cccc(CCc2nnc(CCC(=O)NC(C)c3c(C)nn(C)c3C)o2)c1 (stereo unspecified)	-9.3	-1.3	1.17	1.1	102.4
CCOC(=O)Cc1cc(=O)n2[nH]c(-c3ccccc3)cc2n1	19.8	9.2	1.41	0.8	94.0
CCN(CC)C(=O)CSc1nnc(CCN)o1	-8.0	0.1	1.08	1.1	99.9
O=C(/C=C/c1ccco1)Nc1ccc2c(c1)OCO2	65.9*	119.9	4.64*	0.3	127.4
COc1ccc(S(=O)(=O)N2CC(O)C[C@H]2C(=O)OCC(=O)N2CCCCCC2)cc1 (stereo partly specified)	-4.4	13.3	1.1	1	139.0*
CCN(CC)c1ccc(NC(=O)c2cc(Cl)ccc2OC)cc1	3.3	-2.6	0.8	1	95.3
O=C(/C=C/c1ccc2c(c1)OCO2)Nc1cccnc1	86.6*	162.4*	0.99	0.1	127.5
Oc1ccccc1-c1csc(-c2ccccc2)n1	33.7	115.5	1.18	0.7	131.1*
